Values belong to the molecule of their own block, whether it stands above or below them.
Experiments:
C57BL/6J mice = test: Thioglycollate-induced peritonitis; type: in vivo; settings: oral gavage; for level of ICAM1 and CCR2: cells of the peritoneal lavage
[1] = test system: human primary macrophages; test: pE1-CCL2 secreted from LPS-stimulated primary macrophages; type: cell-based
Summary of the method: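 Human PBMCs were separated on an LSM 1077 density gradient and grown overnight at 37°C and 5% CO2. Adherent monocytes/macrophages were detached with accutase, plated at 1 × 10^5 cells/well and stimulated with 1 µg/ml LPS (E. coli O55:B5) for 24 h. Medium pE1-CCL2 was measured by sandwich ELISA: capture with 25 ng/well goat anti-hMCP-1 (overnight, 4°C), samples 2 h at room temperature, TMB read at 450 nm minus 550 nm.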

[2] = test system: LPS-stimulated primary murine glia cells; test: total-CCL2 and pE1-CCL2 ELISA of LPS-stimulated primary glia cells; type: cell-based; settings: varying doses
[3] = test system: LPS-stimulated THP-1 cells; test: CCL2 expression in LPS-stimulated THP-1 cells; type: cell-based, human; settings: increasing concentrations
[4] = test system: LPS-stimulated primary glia cells; test: CCL2 gene expression; type: cell-based, murine; settings: doses of 0.625 and 2.5 µM
Summary of the method: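 Primary glia came from newborn C57BL/6J pups at postnatal day 1. Brains were triturated, strained at 100 and 40 µm, and 6 × 10^5 cells were seeded on poly-L-lysine in DMEM/F12 with 5% FBS and 0.05% gentamicin at 37°C and 5% CO2. Medium was renewed at day 7, and cells (about 85% astrocytes, 15% microglia) were used 12 days after seeding. After LPS stimulation, RNA went to random-primed cDNA and SYBR Green qPCR (comparative quantitation), n = 3–4, ANOVA/Tukey.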

[5] = test system: murine primary macrophages; test: pE1-CCL2 secreted from LPS-stimulated primary macrophages; type: cell-based
Summary of the method: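 Blood was drawn by cardiac puncture into heparin from isoflurane-anaesthetised (2%) mice. PBMCs were separated on an LSM 1077 gradient, grown overnight, and adherent cells were detached with accutase and plated at 1 × 10^5 cells/well. Cells were stimulated with 1 µg/ml LPS (E. coli O55:B5) for 24 h. Medium pE1-CCL2 was measured by ELISA with 50 ng/well rabbit anti-mJE capture (coated 4–7 days, 4°C), read at 450 nm minus 550 nm.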

human recombinant DP4 = human recombinant DP4 (Homo sapiens, UniProt P27487); test: Degradation of MCPs by DP4; type: biochemical; settings: for N-terminal truncation by recombinant human DP4: 10 µg/ml in 25 mM Tris/HCl pH 7.6; for truncation by DP4: mature state bearing a pE-residue
Summary of the method: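 Recombinant CCL2, CCL7, CCL8 and CCL13 (Gln- and pGlu-forms) were either pre-incubated with recombinant human QC (0.6 µg/ml) for 2 h at 30°C and then incubated with recombinant human DP4, or incubated with DP4 alone. Truncation products were read by linear-mode MALDI-TOF-MS in positive ion mode over 2000–20,000 amu, summing at least 6 × 100 laser pulses.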

CCR2 = CCR2 (Homo sapiens, UniProt P41597); test: CCR2 receptor internalization assay; type: cell-based; settings: human THP-1 monocytes, 45 min at 37°C, FACS
Summary of the method: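 THP-1 cells were maintained in RPMI with 10% FBS and 50 µg/ml gentamicin at 37°C, 5% CO2, and checked for mycoplasma. 6 × 10^5 cells were exposed in serum-free RPMI 1640 to N-terminal CCL2 variant ligands, then harvested into cold PBS. They were Fc-blocked for 10 min at 4°C and stained 30 min at 4°C with PE anti-CCR2 or IgG2B isotype control. After a PBS wash, they were analysed by flow cytometry.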

THP-1 cells = test: TransWell chemotaxis assay; type: cell-based, human; settings: THP-1 monocytes, 2 h migration
Summary of the method: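 THP-1 cells were grown in RPMI with 10% FBS and 50 µg/ml gentamicin at 37°C and 5% CO2, with mycoplasma checks. Cells at 1 × 10^6 per 100 µl RPMI1640 went into the upper chamber of 5 µm-pore TransWells, with chemoattractant below and serum-free RPMI as negative control. After 2 h at 37°C, 70 mM EDTA released bound cells (15 min, 37°C). Migrated cells were counted by cell counter or by FACS against 5000 Trucount beads.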

[6] = Degradation of CCL2 in human plasma; type: in vitro ADME; settings: incubation with human plasma
Summary of the method: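 CCL2(Q1-76) was incubated with human plasma, either directly or after pre-incubation with recombinant human QC. N-terminal cleavage products were read by linear-mode MALDI-TOF-MS in positive ion mode over 2000–20,000 amu, calibrated with insulin and myoglobin. Each spectrum sums at least 6 × 100 laser pulses.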

human isoQC = human isoQC (Homo sapiens, UniProt Q9NXS2); test: isoQC inhibition, Ki-values at pH 8; type: biochemical
ApoE3*Leiden mice = test: Cuff-induced accelerated atherosclerosis; type: in vivo
murine isoQC = murine isoQC (Mus musculus, UniProt Q8BH73); test: isoQC inhibition, Ki-values at pH 8; type: biochemical
[7] = test system: models of Alzheimer's disease; settings: high doses for up to 6 months ref Schilling et al, 2008; cited from earlier work
murine QC = murine QC (Mus musculus, UniProt Q9CYK2); test: QC inhibition, Ki-values at pH 8; type: biochemical
[8] = 2 days after surgery, drinking water 2.4 mg/ml

Chain of human recombinant DP4 (P27487 whole entry, the tested form may be a part): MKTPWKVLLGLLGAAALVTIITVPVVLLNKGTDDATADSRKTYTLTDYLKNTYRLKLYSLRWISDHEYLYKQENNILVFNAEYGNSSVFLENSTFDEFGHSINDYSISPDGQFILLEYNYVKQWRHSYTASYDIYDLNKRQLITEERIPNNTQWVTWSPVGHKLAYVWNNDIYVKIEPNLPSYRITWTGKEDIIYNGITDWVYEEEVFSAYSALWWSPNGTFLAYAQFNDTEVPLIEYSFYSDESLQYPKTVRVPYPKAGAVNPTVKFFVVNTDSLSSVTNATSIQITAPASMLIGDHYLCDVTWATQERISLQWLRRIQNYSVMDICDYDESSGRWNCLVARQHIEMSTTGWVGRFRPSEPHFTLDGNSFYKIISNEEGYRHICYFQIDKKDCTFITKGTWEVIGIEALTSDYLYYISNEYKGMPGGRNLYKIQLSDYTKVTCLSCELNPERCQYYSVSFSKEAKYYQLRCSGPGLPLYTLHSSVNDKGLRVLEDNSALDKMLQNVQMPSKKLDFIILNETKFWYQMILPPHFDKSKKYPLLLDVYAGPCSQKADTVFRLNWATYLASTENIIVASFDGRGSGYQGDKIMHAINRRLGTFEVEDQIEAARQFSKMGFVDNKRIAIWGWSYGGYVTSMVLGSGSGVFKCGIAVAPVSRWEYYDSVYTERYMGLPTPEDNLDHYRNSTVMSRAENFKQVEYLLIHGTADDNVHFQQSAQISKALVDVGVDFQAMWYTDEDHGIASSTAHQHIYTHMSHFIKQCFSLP
Chain of CCR2 (P41597 whole entry): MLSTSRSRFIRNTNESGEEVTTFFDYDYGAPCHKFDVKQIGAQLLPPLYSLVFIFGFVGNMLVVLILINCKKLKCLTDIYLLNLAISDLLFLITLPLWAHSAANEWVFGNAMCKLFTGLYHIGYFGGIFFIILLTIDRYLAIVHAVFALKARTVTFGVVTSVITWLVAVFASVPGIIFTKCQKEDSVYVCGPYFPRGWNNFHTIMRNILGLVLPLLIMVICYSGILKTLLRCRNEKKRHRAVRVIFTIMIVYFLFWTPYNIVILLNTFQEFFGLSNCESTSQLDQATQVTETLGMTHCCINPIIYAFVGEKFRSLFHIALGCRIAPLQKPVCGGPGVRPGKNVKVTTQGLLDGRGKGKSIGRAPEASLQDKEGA
Chain of murine QC (Q9CYK2 36-362): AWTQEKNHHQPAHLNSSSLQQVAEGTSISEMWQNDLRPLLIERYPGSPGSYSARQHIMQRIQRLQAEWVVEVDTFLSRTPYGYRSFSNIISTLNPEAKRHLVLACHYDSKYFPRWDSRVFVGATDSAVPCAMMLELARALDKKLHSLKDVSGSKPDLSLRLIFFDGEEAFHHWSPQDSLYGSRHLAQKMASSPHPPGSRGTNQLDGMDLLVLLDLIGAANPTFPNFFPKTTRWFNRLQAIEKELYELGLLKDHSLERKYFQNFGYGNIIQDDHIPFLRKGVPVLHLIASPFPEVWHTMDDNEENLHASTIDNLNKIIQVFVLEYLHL
Chain of murine isoQC (Q8BH73 whole entry): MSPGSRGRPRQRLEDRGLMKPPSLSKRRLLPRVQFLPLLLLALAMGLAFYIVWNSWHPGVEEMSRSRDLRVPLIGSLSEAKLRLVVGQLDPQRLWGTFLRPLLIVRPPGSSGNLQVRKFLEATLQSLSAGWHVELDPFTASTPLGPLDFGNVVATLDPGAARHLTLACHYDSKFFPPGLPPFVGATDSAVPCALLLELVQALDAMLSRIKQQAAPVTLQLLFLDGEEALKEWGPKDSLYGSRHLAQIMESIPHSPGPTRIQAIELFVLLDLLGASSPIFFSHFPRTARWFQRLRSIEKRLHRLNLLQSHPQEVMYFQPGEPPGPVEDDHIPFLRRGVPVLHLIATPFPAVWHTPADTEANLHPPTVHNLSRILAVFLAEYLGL
Chain of human isoQC (Q9NXS2 whole entry): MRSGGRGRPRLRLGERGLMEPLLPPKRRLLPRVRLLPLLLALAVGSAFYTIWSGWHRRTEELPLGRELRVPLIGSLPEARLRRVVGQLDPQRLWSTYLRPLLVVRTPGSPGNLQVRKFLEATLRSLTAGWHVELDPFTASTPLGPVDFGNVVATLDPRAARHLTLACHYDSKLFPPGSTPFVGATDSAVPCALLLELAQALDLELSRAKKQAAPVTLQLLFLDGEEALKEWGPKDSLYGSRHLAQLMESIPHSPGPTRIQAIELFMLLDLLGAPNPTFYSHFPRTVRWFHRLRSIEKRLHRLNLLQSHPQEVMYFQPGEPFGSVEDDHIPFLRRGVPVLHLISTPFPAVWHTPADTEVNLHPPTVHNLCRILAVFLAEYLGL

Molecule: CCCOc1ccc(C2C(=O)NC(=O)N2c2ccc3[nH]cnc3c2)cc1 (centres unmarked) [PQ529, 1-(1H-benzo[d]imidazol-5-yl) -5-(4-propoxyphenyl) imidazolidine-2,4-dione]
gene expression of CCL2, CCL7, IL-6 and TNF-alpha in cells of the peritoneal lavage (C57BL/6J mice): without changing
number of monocytes after stimulation with thioglycollate (C57BL/6J mice): reduced the number of monocytes
level of ICAM1 and CCR2 (C57BL/6J mice): unchanged
pE^1-CCL2 secreted [1]: reduced
concentration of pE^1-CCL2 [2]: decreased the concentration of pE^1-CCL2 dose-dependently
CCL2 expression [3]: did not show an effect
CCL2 mRNA [4]: slight but significant increase
pE^1-CCL2 secreted [5]: reduced

N-terminal truncation by recombinant human DP4 (human recombinant DP4): susceptible to cleavage
Molecule: CCL2(Q^1-76): recombinant human CCL2 possessing an N-terminal glutaminyl residue (immature form)

CCR2 internalization (CCR2): most potent
N-terminal truncation by recombinant human DP4 (human recombinant DP4): prevented N-terminal truncation
Molecule: CCL2(pE^1-76): mature human CCL2 with N-terminal pyroglutamate residue
monocyte attraction (chemotaxis) (THP-1 cells): highest efficacy
N-terminal degradation in human plasma [6]: completely resistant to cleavage

truncation by DP4 (human recombinant DP4): protected against truncation
Molecule: CCL7: recombinant human CCL7, MCP family member

Molecule: CCL2(D^3-76): DP4-cleavage product of CCL2
monocyte attraction (chemotaxis) (THP-1 cells): shift to higher concentrations needed to elicit chemotaxis

truncation by DP4 (human recombinant DP4): protected against truncation
Molecule: CCL13: recombinant human CCL13, MCP family member

Molecule: COc1ccc(NC(=S)NCCCn2ccnc2)cc1OC [PQ50, 1-(3-(1H-Imidazol-1-yl)propyl)-3-(3,4-dimethoxyphenyl)thiourea]
Ki (human isoQC): 236 nM
area of the media (ApoE3*Leiden mice; 2 weeks after surgery): reduced
total area within the outer diameter of the vessel segment, area of the interna, number of foam cells (ApoE3*Leiden mice; 2 weeks after surgery): did not affect
CCL2-immunopositive area (ApoE3*Leiden mice; 2 weeks after surgery, treated vs untreated): did not differ
reduction of monocytes at the cuffed vessel segments (ApoE3*Leiden mice; [8]): 67%
reduction of total adhering cells at the cuffed vessel segments (ApoE3*Leiden mice; [8]): 45%
gene expression of CCL2, CCL7, IL-6 and TNF-alpha in cells of the peritoneal lavage (C57BL/6J mice): without changing
number of monocytes after stimulation with thioglycollate (C57BL/6J mice): reduced the number of monocytes
level of ICAM1 and CCR2 (C57BL/6J mice): unchanged
Ki (murine isoQC): 246 nM
toxicity [7]: without overt signs of toxicity
Ki (murine QC): 170 nM

truncation by DP4 (human recombinant DP4): protected against truncation
B1: CCL8: recombinant human CCL8 (MCP-2) (protein, UniProt P80075 24-99, looked up)
C-C motif chemokine 8: QPDSVSIPITCCFNVINRKIPIQRLESYTRITNIQCPKEAVIFKTKRGKEVCADPKERWVRDSMKHLDQIFQNLKP
